According to ChEMBL document CHEMBL1145431, “Improved anti-osteoporosis potency and reduced endometrial membrane hyperplasia during hormone replacement therapy with estrogen-RGD peptide conjugates” (2007):
Where a SMILES comes first, the peptide text is derived from it. The star is where a group is joined. X2 = C[C@]12CC[C@@H]3c4ccc(OCC(=O)*)cc4CC[C@H]3[C@@H]1CCC2=O

What was measured:
Mus musculus [1] = assay: Increase in body weight in ovariectomized mouse at 0.1103 mmol/kg, ip once daily for 4 weeks; format: functional
How it was run: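 Female Kuiming mice (30.7 ± 3.1 g) underwent abdominal OVX; the sham group had abdominorotomy only. From day 5 after surgery, i.p. dosing once daily for 4 weeks at 110.3 × 10-3 mmol/kg in aqueous 0.5% CMC. Body weight was recorded on the day of the last administration.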

Mus musculus [2] = assay: Effect on serum ALP lavel in ovariectomized mouse at 0.1103 mmol/kg, ip once daily for 4 weeks; format: functional
How it was run: (§1)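 OVX Kuiming mice dosed i.p. daily for 4 weeks in 0.5% CMC. Blood taken retro-orbitally on the day after the last dose, stood 30 min, spun at 3000 g for 20 min, serum stored at -20 °C. Calcium by o-methylphenolphthalein complexone, phosphorus by molybdenum blue, ALP by activity with disodium phenylphosphate substrate.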

Mus musculus [3] = assay: Effect on serum calcium level in ovariectomized mouse at 0.1103 mmol/kg, ip once daily for 4 weeks; format: functional; how it was run: as §1
Mus musculus [4] = assay: Effect on serum phosphorus level in ovariectomized mouse at 0.1103 mmol/kg, ip once daily for 4 weeks; format: functional; how it was run: as §1
Mus musculus [5] = assay: Effect on dry weight of femurs in ovariectomized mouse at 0.1103 mmol/kg, ip once daily for 4 weeks; format: functional, Femur
How it was run: (§2)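 Female Kuiming mice (7 weeks, 30.7 ± 3.1 g) ovariectomized, sham group abdominorotomy. From day 5, i.p. once daily for 4 weeks at 110.3 × 10-3 mmol/kg in 0.5% CMC. Left femur cleaned, length measured, defatted in chloroform-methanol (2:1, 2 × 3 h), dried 120 °C 6 h for dry weight, ashed 800 °C 8 h. Mineral content = ash/dry weight. Ash dissolved in 6 N HCl and diluted. Ca by o-methylphenolphthalein complexone, P by molybdenum blue. Lungs and livers weighed directly.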

Mus musculus [6] = assay: Effect on femur ash weight in ovariectomized mouse at 0.1103 mmol/kg, ip once daily for 4 weeks; format: functional; how it was run: as §2
Mus musculus [7] = assay: Effect on femur length in ovariectomized mouse at 0.1103 mmol/kg, ip once daily for 4 weeks; format: functional; how it was run: as §2
Mus musculus [8] = assay: Effect on calcium level in ovariectomized mouse at 0.1103 mmol/kg, ip once daily for 4 weeks; format: functional; how it was run: as §2
Mus musculus [9] = assay: Effect on phosphorus level in ovariectomized mouse at 0.1103 mmol/kg, ip once daily for 4 weeks; format: functional; how it was run: as §2
Mus musculus [10] = assay: Effect on spleen weight in ovariectomized mouse at 0.1103 mmol/kg, ip once daily for 4 weeks; format: functional
How it was run: (§3)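 Female Kuiming mice (7 weeks old, 30.7 ± 3.1 g), abdominal OVX under pentobarbital (40.0 mg/kg i.p.). From day 5 after surgery, i.p. injection once daily for 4 weeks, compound in aqueous 0.5% CMC prepared just before use. The day after the last dose, mice were anesthetized and killed, and lungs, livers, spleens and uteri were removed and weighed directly. n = 12, ANOVA, p < 0.05.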

Mus musculus [11] = assay: Effect on mineral content in ovariectomized mouse at 0.1103 mmol/kg, ip once daily for 4 weeks; format: functional; how it was run: as §2
Mus musculus [12] = assay: Effect on lung weight in ovariectomized mouse at 0.1103 mmol/kg, ip once daily for 4 weeks; format: functional; how it was run: as §2
Mus musculus [13] = assay: Effect on liver weight in ovariectomized mouse at 0.110 mmol/kg, ip once daily for 4 weeks; format: functional; how it was run: as §2
Mus musculus [14] = assay: Effect on uterus weight in ovariectomized mouse at 0.1103 mmol/kg, ip once daily for 4 weeks; format: functional; how it was run: as §3

Compound | Activity (Mus musculus [1]) [g] | Activity (Mus musculus [2]) [U/L] | Activity (Mus musculus [3]) [mmol/L] | Activity (Mus musculus [4]) [mmol/L] | Activity (Mus musculus [5]) [mg] | Activity (Mus musculus [6]) [mg] | Activity (Mus musculus [7]) [cm] | Activity (Mus musculus [8]) [%] | Activity (Mus musculus [9]) [%] | Activity (Mus musculus [10]) [mg] | Ratio (Mus musculus [11]) | Activity (Mus musculus [12]) [mg] | Activity (Mus musculus [13]) [g] | Activity (Mus musculus [14]) [mg]
CC(C)[C@H](NC(=O)[C@H](CC(=O)O)NC(=O)CNC(=O)[C@@H](N)CCCNC(=N)N)C(=O)O (H-RGDV-OH) | 33.4 | 35.614 | 2.011 | 1.605 | 58.8 | 27.8 | 1.614 | 42.739 | 24.759 | 127 | 0.394 | 171 | 1.153 | 61.1
C[C@]12CC[C@@H]3c4ccc(OCC(=O)N[C@@H](CCCNC(=N)N)C(=O)NCC(=O)N[C@@H](CC(=O)O)C(=O)N[C@@H](CO)C(=O)O)cc4CC[C@H]3[C@@H]1CCC2=O (X2-RGDS-OH) | 32.9 | 32.371 | 2 | 1.604 | 66.9 | 22.6 | 1.634 | 47.613 | 24.399 | 129 | 0.438 | 173 | 1.347 | 63.3
C[C@]12CC[C@@H]3c4ccc(O)cc4CC[C@H]3[C@@H]1CCC2=O [ESTRONE] | 34.3 | 36.271 | 2.012 | 1.601 | 61.1 | 20.8 | 1.606 | 43.84 | 23.979 | 150 | 0.43 | 176 | 1.318 | 141.9
C[C@]12CC[C@@H]3c4ccc(OCC(=O)N[C@@H](CCCNC(=N)N)C(=O)NCC(=O)N[C@@H](CC(=O)O)C(=O)N[C@@H](Cc5ccccc5)C(=O)O)cc4CC[C@H]3[C@@H]1CCC2=O (X2-RGDF-OH) | 34.5 | 32.407 | 2.008 | 1.602 | 65.9 | 24.7 | 1.639 | 49.55 | 24.588 | 140 | 0.462 | 179 | 1.458 | 55.8
